One assay deals with T1, DNA topoisomerase 1 (Homo sapiens, UniProt P11387).
T1 sequence (P11387 whole entry): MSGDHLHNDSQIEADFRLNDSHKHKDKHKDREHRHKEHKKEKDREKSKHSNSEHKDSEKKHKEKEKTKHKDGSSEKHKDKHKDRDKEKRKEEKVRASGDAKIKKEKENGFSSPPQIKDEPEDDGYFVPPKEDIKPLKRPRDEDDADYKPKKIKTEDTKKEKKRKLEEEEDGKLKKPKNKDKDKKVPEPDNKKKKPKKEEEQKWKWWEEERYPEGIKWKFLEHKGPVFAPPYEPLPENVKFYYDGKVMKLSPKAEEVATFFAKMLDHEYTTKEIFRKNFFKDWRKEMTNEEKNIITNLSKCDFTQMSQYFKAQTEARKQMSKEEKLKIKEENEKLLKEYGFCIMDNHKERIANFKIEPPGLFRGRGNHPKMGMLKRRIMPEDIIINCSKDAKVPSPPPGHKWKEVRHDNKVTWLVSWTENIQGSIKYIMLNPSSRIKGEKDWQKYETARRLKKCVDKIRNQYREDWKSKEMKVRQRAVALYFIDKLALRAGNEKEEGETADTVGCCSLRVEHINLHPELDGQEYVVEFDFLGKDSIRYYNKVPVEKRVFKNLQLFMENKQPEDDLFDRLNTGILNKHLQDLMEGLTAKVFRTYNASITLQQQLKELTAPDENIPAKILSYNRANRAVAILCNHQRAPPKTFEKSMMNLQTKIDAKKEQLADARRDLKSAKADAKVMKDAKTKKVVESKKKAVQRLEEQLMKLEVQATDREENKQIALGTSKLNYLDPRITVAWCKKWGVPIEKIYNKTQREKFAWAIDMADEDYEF
As to the kind of experiment: Topoisomerase I activity for single-strand breaks in the DNA substrate. The procedure, abridged: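 Topo I-mediated DNA cleavage assay using covalently closed, supercoiled phage PM2 DNA as substrate; read-out is induction of single-strand breaks.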

For assay [1], the system named is P388. Put plainly: Ratio of IC50 of P388 cells to that of CPT45 cells. It is filed as functional, Mus musculus.
Assay [2] relates to P388. Put plainly: Cytotoxic concentration against murine leukemia P388 cells. It counts as functional, cell-based, Mus musculus.
Assay [3] has as its system HT-29. As to the kind of experiment: Optimal dose required for antitumor activity against HT-29 human colon carcinoma xenograft model when administered once a day iv dosing every other day for five doses (q2dx5,iv). It is filed as functional. In general terms: In xenograft studies the graft and the host belong to different species.
The subject of assay [4] is HT-29. As to the kind of experiment: In vivo antitumor activity against HT-29 human colon carcinoma xenograft model when administered iv, (1:1:8 cremophor: ethanol: water vehicle) expressed as optimal effect in LCK. It counts as functional.
The test system of assay [5] is HT-29. As to the kind of experiment: Antitumor activity against HT-29 human colon carcinoma xenograft model; Activity expressed as no. of cures by total (8). It counts as functional.
The subject of assay [6] is HT-29. Put plainly: Optimal dose required for antitumor activity against HT-29 human colon carcinoma xenograft model when administered once a day iv dosing every other day for five doses (q2dx5,iv); MTD=30 mg.kg/inj. It counts as functional.
The test system of assay [7] is HT-29. Put plainly: Optimal dose required for antitumor activity against HT-29 human colon carcinoma xenograft model when administered twice a day iv dosing every other day for five doses (2q2dx5,iv). It counts as functional.

pEC50, pIC50: −log10 of the molar value. Where only a bound is given, the exact number is not on record here.

On to `O=C1NC(=O)c2c1c1c3cc(F)ccc3[nH]c1c1c2c2cc(F)ccc2n1C1OC(CO)C(F)(F)C(O)C1O` (centres undefined), for which, at DNA topoisomerase 1, the pEC50 was 7.10. The Ratio in the assay with P388 [1] was 380. Further, the pIC50 with P388 [2] (Mus musculus, P388) is 8.52.

On to `O=C1NC(=O)c2c1c1c3ccc(F)cc3[nH]c1c1c2c2ccc(F)cc2n1C1OC(CO)C(F)C(O)C1O` (centres undefined), for which, at DNA topoisomerase 1, the pEC50 was 6.70. Further, the Ratio in the assay on P388 [1] is on record as 59. The compound further gave a pIC50 in the assay on P388 [2] (Mus musculus, P388) of 8.52.

With `O=C1NC(=O)c2c1c1c3cc(F)c(F)cc3sc1c1c2c2cc(F)c(F)cc2n1C1OC(CO)C(F)(F)C(O)C1O` (centres undefined), the pEC50 on DNA topoisomerase 1 was 6.30. In the assay with P388 [1], the Ratio is 580. For the same compound, in the assay with P388 [2] (Mus musculus, P388), the pIC50 was 9.40.

Compound `O=C1NC(=O)c2c1c1c3cc(F)c(F)cc3sc1c1c2c2cc(F)c(F)cc2n1C1OC(CF)C(O)C(O)C1O` (centres undefined) gave a pEC50 on DNA topoisomerase 1 of 5.82. The Ratio in the assay with P388 [1] is listed as 119. Moreover, the negative logarithm of the IC50 (pIC50) with P388 [2] (Mus musculus, P388) is 7.28.

Turning to `O=C1NC(=O)c2c1c1c3cc(F)ccc3[nH]c1c1c2c2cc(F)ccc2n1C1OC(COF)C(F)C(O)C1O` (centres undefined), the pEC50 on DNA topoisomerase 1 was 6.39. For the same compound, the Ratio with P388 [1] is 450. This compound returned an Optimal dose in the assay on HT-29 [3] of 13 mg.kg/inj. Further, the pIC50 in the assay with P388 [2] (Mus musculus, P388) is 8.40. The same compound yielded an Activity with HT-29 [4] of 1.6. In addition, the No. of cures in the assay with HT-29 [5] is reported as 0.

At DNA topoisomerase 1, `O=C1NC(=O)c2c1c1c3cc(F)ccc3sc1c1c2c2cc(F)ccc2n1C1OC(CF)C(O)C(O)C1O` (centres undefined) had a negative-log EC50 (pEC50) of 6.38. Besides, the Ratio in the assay on P388 [1] is 110. This compound also showed a pIC50 in the assay on P388 [2] (Mus musculus, P388) of 7.80.

`O=C1NC(=O)c2c1c1c3cc(F)ccc3[nH]c1c1c2c2cc(F)ccc2n1C1OC(CO)C(O)C(O)C1O` (centres undefined) showed a pEC50 on DNA topoisomerase 1 of 6.62. In the assay on P388 [1], the Ratio stood at 183. For the same compound, the pIC50 in the assay on P388 [2] (Mus musculus, P388) is 7.74.

The compound `O=C1NC(=O)c2c1c1c3cc(F)ccc3[nH]c1c1c2c2cc(F)ccc2n1C1OC(CO)C(F)C(O)C1O` (centres undefined) had a pEC50 at DNA topoisomerase 1 of 6.96. For the same compound, the Optimal dose in the assay on HT-29 [6] is 20 mg.kg/inj. The Ratio in the assay with P388 [1] is 380. Moreover, in the assay on P388 [2] (Mus musculus, P388), the pIC50 is 8.70. For the same compound, in the assay with HT-29 [4], the Activity came to 3.1. Moreover, the No. of cures with HT-29 [5] turned out to be 2.

Compound `NCC1OC(n2c3cc(F)c(F)cc3c3c4c(c5c6cc(F)c(F)cc6[nH]c5c32)C(=O)NC4=O)C(O)C(O)C1(F)F` (centres undefined) had a pEC50 on DNA topoisomerase 1 of 7.30. The Ratio in the assay with P388 [1] worked out at 16. Moreover, in the assay with P388 [2] (Mus musculus, P388), the negative logarithm of the IC50 (pIC50) was 7.22.

In turn, `O=C1NC(=O)c2c1c1c3cc(F)c(F)cc3[nH]c1c1c2c2cc(F)c(F)cc2n1C1OC(CO)C(F)C(O)C1O` (centres undefined) had a pEC50 on DNA topoisomerase 1 of 6.12. Moreover, the Ratio in the assay with P388 [1] was found to be 500. This compound also gave a pIC50 with P388 [2] (Mus musculus, P388) of 8.40.

In the case of `O=C1NC(=O)c2c1c1c3cc(F)c(F)cc3[nH]c1c1c2c2cc(F)c(F)cc2n1C1OC(CF)C(O)C(O)C1O` (centres undefined), the pEC50 at DNA topoisomerase 1 was 5.52. The Ratio in the assay on P388 [1] turned out to be 52. Besides, the pIC50 with P388 [2] (Mus musculus, P388) was 7.47.

`O=C1NC(=O)c2c1c1c3cc(F)c(F)cc3sc1c1c2c2cc(F)c(F)cc2n1C1OC(CO)C(F)C(O)C1O` (centres undefined) showed a pEC50 on DNA topoisomerase 1 of 7.40. The Optimal dose with HT-29 [7] is given as 11 mg.kg/inj. Also, in the assay with P388 [1], the Ratio is above 1658. In the assay with P388 [2] (Mus musculus, P388), this compound showed a negative-log IC50 (pIC50) of 8.52. Also, the Activity in the assay with HT-29 [4] is above 2.3. The same compound came in with a No. of cures with HT-29 [5] of 2.

In the case of `NCC1OC(n2c3ccc(F)cc3c3c4c(c5c6cc(F)ccc6[nH]c5c32)C(=O)NC4=O)C(O)C(O)C1F` (centres undefined), the pEC50 at DNA topoisomerase 1 is 7.15. Moreover, the Ratio in the assay on P388 [1] amounted to 37. The pIC50 in the assay with P388 [2] (Mus musculus, P388) is 7.85.

At DNA topoisomerase 1, `O=C1NC(=O)c2c1c1c3cc(F)ccc3[nH]c1c1c2c2cc(F)ccc2n1C1OC(CF)C(O)C(O)C1O` (stereo in doubt; 6) gave a pEC50 of 6.32. In the assay with P388 [1], the Ratio was found to be 98. The compound further showed a pIC50 in the assay with P388 [2] (p388) of 7.30.

Consider `O=C1NC(=O)c2c1c1c3cc(F)ccc3[nH]c1c1c2c2cc(F)ccc2n1C1OC(CF)C(O)C(O)C1O` (stereo in doubt; 10), for which the pEC50 at DNA topoisomerase 1 is 5.36. Further, the Ratio in the assay with P388 [1] was 110. In the assay on P388 [2] (p388), this compound had a pIC50 of 7.92.

For orientation: pEC50 means −log10 of the EC50, conventionally taken in molar units. For orientation: pIC50 means the negative decadic logarithm of the IC50, by convention in mol/L. Higher therefore signals a small IC50.
